High-throughput results from PubChem BioAssay.
Only some compounds are listed: those with a hit (about 2.3% of all), similar ones and a draw of the others.
EWS-Fli inh = inhibitors of EWS/Fli oncoprotein transcriptional activity; AID 651661; hit rate 0.67% among 350,000; inhibition, % at 12.6 µM; A673 NR0B1-luciferase reporter, viability-normalised;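 active = mean inhibition of at least 50% after viability correction, with every replicate also passing that limit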;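 note: firefly luciferase signal divided by Alamar Blue viability fluorescence both relative to DMSO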
LGR2 inh = Drosophila LGR2 receptor signaling inhibition. HEK293 LGR2, CRE-luciferase, bursicon-stimulated, 4 h. inhibition, % at 9.99 µM. hit rate 0.35% among 380,000;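 active = drop in luminescence signal, shown as inhibition above about 50% in the replicate tests, limit read from the data, passing the limit was not always enough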;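 note: agonist challenge used bursicon conditioned medium at about half maximal strength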
TROY signal inh = inhibitors of TROY-dependent NF-kB signaling; Q293 LMP1-TROYcd NF-kB luciferase reporter, 4 h; inhibition, % at 10 µM; hit rate 0.98% among 360,000;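 active = compounds whose plate-normalised and pattern-corrected inhibition of the luciferase reporter signal at the single screening dose is 50% or more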
XiGFP reactiv = activators of X-chromosome reactivation in mouse fibroblasts; AID 743238; XiGFP mouse fibroblasts, % GFP-positive cells imaging, 3 d; cells co-treated with 5-aza-dC sensitizer; scaled so ellipticine positive control = 100%; hit rate 0.055% among 360,000; activation, % at 7.58 µM;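 active = mean normalized replicate activation at least 10% and every replicate at or above 10%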
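material = 68-5-11 XiGFP fibroblast line | medium = DMEM plus 5-aza-dC sensitizer | schedule = 3 days compound exposure | benchmarks = positive control ellipticine, 6 µM final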
FN deposition inh = fibronectin deposition inhibition; AH1F fibroblasts, Alexa488-fibronectin deposition fluorescence, overnight; inhibition, % at 12.6 µM; hit rate 0.086% among 350,000;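 active = mean inhibition across replicates of 30% or more, regardless of how many single replicates reach that level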
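Assay system: AH1F fibroblasts assembling fluorescent fibronectin matrix; Amount: 10000 AH1F cells per well; Buffer or medium: DMEM, 2% serum; Probe or stimulus: Alexa488-fibronectin, 24 nM final in well; Doses: single compound dose, delivered by pin transfer; Incubation: 1 h adhesion, overnight exposure; Measured by: fluorescence 485/525 nm; Read-out: fibronectin deposition inhibition.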
TWEAK-Fn14 inh = blocks TWEAK-Fn14 interaction in a reporter cell assay; TWEAK-stimulated Fn14 reporter cells, luciferase luminescence, 8 h; AID 1159606; inhibition, % at 10 µM; hit rate 2% among 360,000; in the data active = inhibition above about 50%
Each line names hits and unclear results; the compound was inactive in the other large screens.

O=C(NC(Nc1nc2ccc([N+](=O)[O-])cc2s1)(C(F)(F)F)C(F)(F)F)c1cccnc1	TWEAK-Fn14 inh 51 (no result: LGR2 inh)
CC(=O)c1ccc(OCCCC(=O)Nc2ccc(C)c(S(=O)(=O)N3CCCCC3)c2)cc1	TWEAK-Fn14 inh 51
C[C@H](CO)N1C[C@H](C)[C@@H](CN(C)S(=O)(=O)c2ccccc2)Oc2cc(C#Cc3ccncc3)ccc2S1(=O)=O	none (no result: TROY signal inh, FN deposition inh, TWEAK-Fn14 inh)
Cc1ccc(CNc2nc3cc(-c4ccccc4C)sc3c(=O)n2C)c(C)c1	none
Cc1cc(NC(=O)C2CCCN2C(=O)Nc2cccc(Cl)c2)ccc1-n1cnnn1 (stereo unspecified)	TWEAK-Fn14 inh 55
COc1ccc2c(c1)oc(=O)c1cc(OC)ccc12	none (no result: XiGFP reactiv, FN deposition inh)
Fc1ccc(-[n+]2nc(Nc3ccccc3)sc2-c2c(Cl)cccc2Cl)cc1	LGR2 inh 71
COCC(=O)Nc1ccc2c(c1)[C@H]1C[C@H](CC(=O)NCc3cccc(F)c3)O[C@H](CO)[C@H]1O2	none (no result: TROY signal inh, TWEAK-Fn14 inh)
CCOc1ccc(C(=O)CCc2nc3ccccc3s2)cc1	TROY signal inh 54 (no result: EWS-Fli inh, LGR2 inh, XiGFP reactiv)
COc1ccc2c3c(n(C)c2c1)[C@@H](CO)N(C)CC31CCN(C(=O)C2CCC2)CC1	none (no result: TROY signal inh, FN deposition inh, TWEAK-Fn14 inh)
Cc1ccccc1NC(=O)N1CCCC(c2nc(-c3ccc(F)cc3)no2)C1 (stereo unspecified)	none (no result: EWS-Fli inh, LGR2 inh, XiGFP reactiv)
COc1cc(O)c2c(c1)oc(=O)c1c3cc(O)c(O)cc3oc21	EWS-Fli inh 56 (no result: LGR2 inh, TROY signal inh, XiGFP reactiv, FN deposition inh, TWEAK-Fn14 inh)
CCN(CC)S(=O)(=O)c1cc(NC(=O)Cn2ncc(Cl)c(Cl)c2=O)ccc1C	TROY signal inh 89, TWEAK-Fn14 inh 98
CCCCCCCCC(c1nc2ccccc2[nH]1)N1CCN=C1c1cc2ccccc2[nH]1 (stereo unspecified)	LGR2 inh 80
CSC1=NC(C(Cl)(Cl)Cl)N=C(c2ccc(C)cc2)N1 (stereo unspecified)	EWS-Fli inh 59
CNC[C@@H]1Oc2ccc(NC(=O)C3CC3)cc2CC(=O)N([C@@H](C)CO)C[C@@H]1C	none (no result: TROY signal inh, FN deposition inh, TWEAK-Fn14 inh)
Cc1[nH]c(=O)c(C(=O)/C=C/c2ccccc2F)c2c1CCCC2	LGR2 inh 86, TROY signal inh 50, TWEAK-Fn14 inh 89 (no result: XiGFP reactiv, FN deposition inh)
Cc1ccc(NC(=O)COc2cccc(C)c2C)cc1S(=O)(=O)N1CCCCCC1	none
CCC(=O)Nc1ccc2c(c1)C(=O)N(C)C[C@@H](OC)[C@@H](C)CN(C(=O)c1ccncc1)[C@@H](C)CO2	none (no result: TROY signal inh, TWEAK-Fn14 inh)
Cn1nc(C(=O)Nc2cccc(S(N)(=O)=O)c2)c2ccccc2c1=O	none (no result: XiGFP reactiv)
CN1/C(=C\C(=O)c2cccnc2)C(C)(C)c2ccccc21	none
CN(C)CCN(Cc1ccc(Cl)cc1)c1ccccn1	XiGFP reactiv 15
CCOc1ccc(-c2cn3ccccc3n2)cc1	LGR2 inh 74, TWEAK-Fn14 inh 62
CO[C@@H]1CN(C)C(=O)c2cc(NC(C)=O)ccc2OC[C@H](C)N(Cc2cncnc2)C[C@@H]1C	none (no result: TROY signal inh, TWEAK-Fn14 inh)
CN(C)CCCNC(=O)C[C@H]1CC[C@H]2[C@H](COc3ccc(NC(=O)c4ccc5c(c4)OCO5)cc3C(=O)N2C)O1	none (no result: TROY signal inh, TWEAK-Fn14 inh)
Cc1ccc(NC(=O)CSc2ncnc3ccccc23)cc1S(=O)(=O)N1CCCCCC1	TROY signal inh 53, TWEAK-Fn14 inh 87
COc1ccc(S(=O)(=O)Nc2ccc3c(c2)C(=O)N([C@@H](C)CO)C[C@@H](C)[C@H](CN(C)Cc2ccccc2)OCCCC[C@H](C)O3)cc1	none (no result: TROY signal inh, TWEAK-Fn14 inh)
CCCNC(=O)N1C[C@@H](C)[C@@H](OC)CN(C)C(=O)c2cc(NS(C)(=O)=O)ccc2OC[C@@H]1C	none (no result: TROY signal inh, TWEAK-Fn14 inh)
COc1ccc2[nH]c3nc(SC(C)C)nnc3c2c1	TROY signal inh 54, TWEAK-Fn14 inh 92 (no result: EWS-Fli inh, LGR2 inh, XiGFP reactiv, FN deposition inh)
CN1CCN(/N=C/c2ccc(N(C)c3ccccc3)cc2)CC1	none
CCOC(=O)CN(C(=O)CSc1nnc2c(n1)[nH]c1ccc(OC)cc12)c1ccc(F)cc1	TROY signal inh 74, TWEAK-Fn14 inh 66 (no result: EWS-Fli inh, LGR2 inh, XiGFP reactiv)
C[C@@H]1CN([C@H](C)CO)C(=O)c2cc(NC(=O)Cn3cnnn3)ccc2O[C@H]1CN(C)S(=O)(=O)c1ccccc1	none (no result: TROY signal inh, FN deposition inh, TWEAK-Fn14 inh)
CC(C)C(=O)Nc1ccc(NC(=O)c2ccccn2)cn1	TWEAK-Fn14 inh 76 (no result: EWS-Fli inh, LGR2 inh, XiGFP reactiv, FN deposition inh)
CC(C)N(C(C)C)S(=O)(=O)c1ccc(N2CCc3ccccc3C2)nc1	TWEAK-Fn14 inh 58
Cc1ccc(-c2noc(C3CCCN(C(=O)c4ccc(F)cc4F)C3)n2)cc1 (stereo unspecified)	none (no result: EWS-Fli inh, LGR2 inh, XiGFP reactiv, FN deposition inh)
COc1cccc(C(=O)/C=C/c2ccc(OCC#N)c(OC)c2)c1	TWEAK-Fn14 inh 84 (no result: EWS-Fli inh)
O=C(NCCc1cccs1)c1ccc(Cl)c(Cl)c1	none
COc1cc2nc(NC(=O)c3ccccc3)[nH]c(=O)c2cc1OC	none (no result: EWS-Fli inh, LGR2 inh, XiGFP reactiv)
COc1ccc(NS(=O)(=O)c2cc(NC(=O)c3nn(C)c(=O)c4ccccc34)ccc2OC)cc1	TWEAK-Fn14 inh 53
